Measurements as given in ChEMBL document CHEMBL5260803, “Discovery of Novel, Orally Bioavailable β-Amino Acid Azaindole Inhibitors of Influenza PB2” (ACS Med Chem Lett, 2017).
The source made the active and inactive calls. The rule behind the calls is not given here.

Legend:
Influenza A virus [1] = assay: Antiviral activity against Influenza A virus A/PR/8/34 infected in MDCK cells assessed as reduction in viral RNA level incubated for 20 hrs by bDNA hybridization method; format: functional; details: A/PR/8/34, MDCK
How it was run: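 Branched-DNA read-out of viral RNA in infected cells. EC90 is the compound concentration at which viral RNA equals 10% of that in control wells.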

[2] = target: Polymerase basic protein 2 (Influenza A virus (strain A/Puerto Rico/8/1934 H1N1), UniProt P03428); assay: Binding affinity to full length Influenza A virus PB2 cap-binding domain assessed as dissociation constant incubated for 60 mins by fluorescence polarization assay
How it was run: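 Fluorescence polarization competition binding assay against the cap-binding domain of the PB2 subunit, giving Kd.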

Influenza A virus [3] = assay: Antiviral activity against Influenza A virus A/PR/8/34 infected in BALB/C mouse model assessed as increase in survival at 10 mg/kg, po administered twice daily for 10 days from 48 hrs post-infection and measured for 21 days; format: functional, organism-based; details: time 21.0 day
How it was run: (§1)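 Male BALB/c mice, 8 per group, inoculated intranasally with mouse-adapted A/PR/8/34 at 5e3 TCID50/mouse. Oral dosing twice daily for 10 days, starting 48 h after infection, at 10, 30 or 60 mg/kg. Survival and body weight were tracked against untreated controls.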

[4] = Clearance in rat at 1 mg/kg, iv; format: ADME, organism-based; details: in vivo
[5] = Half-life in rat at 1 mg/kg, iv; format: ADME, organism-based; details: in vivo
[6] = AUC in rat at 3 mg/kg, po; format: ADME, organism-based; set-up: dose 3 mg/kg, route po; details: in vivo
[7] = AUC in mouse at 30 mg/kg, po; format: ADME, organism-based; set-up: dose 30 mg/kg, route po; details: in vivo
[8] = Cmax in mouse at 30 mg/kg, po; format: ADME, organism-based; set-up: dose 30 mg/kg, route po; details: in vivo
Influenza A virus [9] = assay: Antiviral activity against oseltamivir sensitive Influenza A virus A/Georgia/17/2006 (H1N1) infected in MDCK cells incubated for 72 hrs by cell protection assay; format: functional, organism-based
How it was run: (§2)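 MDCK cells incubated with test compound and influenza A virus for 72 h. EC50 is the concentration giving 50% cell protection, reported as the mean of N=3. Oseltamivir resistant or sensitive status was assigned by externally validated phenotypic or genetic analysis.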

Influenza A virus [10] = assay: Antiviral activity against oseltamivir sensitive Influenza A virus A/[…]/8/34 (H1N1) infected in MDCK cells incubated for 72 hrs by cell protection assay; format: functional, organism-based; how it was run: as §2
Influenza A virus [11] = assay: Antiviral activity against oseltamivir sensitive Influenza A virus A/Henan/Jinshui/147/2007 (H3N2) infected in MDCK cells incubated for 72 hrs by cell protection assay; format: functional, organism-based; how it was run: as §2
Influenza A virus [12] = assay: Antiviral activity against oseltamivir sensitive Influenza A virus A/California/07/2009 (H1N1) infected in MDCK cells incubated for 72 hrs by cell protection assay; format: functional, organism-based; how it was run: as §2
Influenza A virus [13] = assay: Antiviral activity against oseltamivir sensitive Influenza A virus A/Vietnam/1203/2004 (H5N1) infected in MDCK cells incubated for 72 hrs by cell protection assay; format: functional, organism-based
Influenza A virus [14] = assay: Antiviral activity against Influenza A virus A/PR/8/34 infected in BALB/C mouse model assessed as increase in survival at 10 to 60 mg/kg, po administered twice daily for 10 days from 48 hrs post-infection and measured for 21 days; format: functional, organism-based; details: dose 10-60 mg/kg, time 21.0 day; how it was run: as §1
[15] = Toxicity in BALB/C mouse model of influenza infected with Influenza A virus A/PR/8/34 assessed as body weight loss administered orally twice daily for 10 days from 48 hrs post-infection and measured for 21 days; details: in vivo, po, 504 h, dose 10-60 mg/kg, time 21 day; how it was run: as §1
[16] = Stability in rat S9 fraction assessed as compound remaining at 1 uM; format: ADME, subcellular; details: read-out: Stability
[17] = Stability in human S9 fraction assessed as compound remaining at 1 uM; format: ADME, subcellular; details: read-out: Stability

Polymerase basic protein 2, sequence (P03428 whole entry, the tested form may be a part): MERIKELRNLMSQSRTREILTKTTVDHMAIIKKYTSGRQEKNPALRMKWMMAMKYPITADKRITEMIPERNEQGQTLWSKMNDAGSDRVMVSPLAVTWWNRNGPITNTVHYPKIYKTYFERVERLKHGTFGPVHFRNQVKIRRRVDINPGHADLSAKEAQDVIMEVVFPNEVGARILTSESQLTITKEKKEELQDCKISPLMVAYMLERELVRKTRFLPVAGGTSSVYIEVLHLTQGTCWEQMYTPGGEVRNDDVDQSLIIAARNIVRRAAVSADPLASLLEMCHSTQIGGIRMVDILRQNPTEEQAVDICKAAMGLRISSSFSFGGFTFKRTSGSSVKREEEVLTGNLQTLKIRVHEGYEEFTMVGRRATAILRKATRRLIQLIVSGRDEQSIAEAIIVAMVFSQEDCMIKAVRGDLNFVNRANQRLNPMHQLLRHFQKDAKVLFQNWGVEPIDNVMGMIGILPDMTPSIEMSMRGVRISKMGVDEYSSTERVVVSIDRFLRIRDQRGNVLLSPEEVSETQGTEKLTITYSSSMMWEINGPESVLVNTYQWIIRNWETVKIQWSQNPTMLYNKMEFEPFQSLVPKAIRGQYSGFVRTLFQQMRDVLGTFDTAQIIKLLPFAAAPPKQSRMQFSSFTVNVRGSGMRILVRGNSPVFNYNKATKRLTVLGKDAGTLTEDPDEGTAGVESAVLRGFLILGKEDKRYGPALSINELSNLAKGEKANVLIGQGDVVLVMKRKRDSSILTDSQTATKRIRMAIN

Row | Structure (SMILES) | EC90 (Influenza A virus [1]) | Kd [2] | also measured
1 | CC(C)(C)[C@H](CC(=O)O)Nc1nc(-c2c[nH]c3ncc(Cl)cc23)ncc1F | > 3300 nM | 200 nM | 
2 | CCC(C)(C)[C@@H](CC(=O)O)Nc1nc(-c2c[nH]c3ncc(F)cc23)ncc1F | 60 nM | < 3 nM | 
3 | CCOC(=O)C1=C[C@@H](OC(CC)CC)[C@H](NC(C)=O)[C@@H](N)C1 |  |  | Activity (Influenza A virus [3]): inactive
4 | CC(C)(C(CC(=O)O)Nc1nc(-c2c[nH]c3ncc(F)cc23)ncc1F)C(F)(F)F (racemic) | 520 nM |  | 
5 | O=C(O)C[C@@H](Nc1nc(-c2c[nH]c3ncc(F)cc23)ncc1F)C1CCC1 | 780 nM |  | 
6 | CC(C)(C)[C@H](CC(=O)O)Nc1nc(-c2c[nH]c3ncc(F)cc23)ncc1F | > 6650 nM | 150 nM | 
7 | CC1([C@@H](CC(=O)O)Nc2nc(-c3c[nH]c4ncc(F)cc34)ncc2F)CCCC1 | 20 nM | < 3 nM | 
8 | CC(C)(C)[C@@H](CC(=O)O)Nc1nc(-c2c[nH]c3ncc(F)cc23)ncc1F | 30 nM | 3 nM | clearance [4]: 8 mL/min/kg; half-life [5]: 9.9 h; AUC [6]: 3300 ng·h/mL; AUC [7]: 7200 ng·h/mL; Cmax [8]: 11800 ng/mL; EC50 (Influenza A virus [9]): 9 nM; EC50 (Influenza A virus [10]): 14 nM; EC50 (Influenza A virus [11]): 19 nM; EC50 (Influenza A virus [12]): 4 nM; EC50 (Influenza A virus [13]): 4 nM; Activity (Influenza A virus [14]): Active; Activity [15]: Non-Toxic
9 | C[C@](CC(=O)O)(Nc1nc(-c2c[nH]c3ncc(F)cc23)ncc1F)C1CCC1 | 10 nM | < 3 nM | AUC [7]: 6700 ng·h/mL; Cmax [8]: 7400 ng/mL; remaining at 1 µM [16]: 100%; remaining at 1 µM [17]: 94%; Activity (Influenza A virus [14]): Active
10 | CC(C)[C@@H](CC(=O)O)Nc1nc(-c2c[nH]c3ncc(F)cc23)ncc1F | 590 nM |  | 
11 | CC(C)(C)[C@@H](CC(=O)O)Nc1nc(-c2c[nH]c3ncc(Cl)cc23)ncc1F | 23 nM | < 3 nM | 
12 | CC1(C(CC(=O)O)Nc2nc(-c3c[nH]c4ncc(F)cc34)ncc2F)CCCCC1 (racemic) | 120 nM | < 3 nM | 
13 | CCC(CC)C(CC(=O)O)Nc1nc(-c2c[nH]c3ncc(F)cc23)ncc1F (racemic) | 340 nM |  | 
14 | CC1([C@@H](CC(=O)O)Nc2nc(-c3c[nH]c4ncc(F)cc34)ncc2F)CC1 | 670 nM |  | 
